Laboratory results: ChEMBL document CHEMBL1135534, “Synthesis, cytotoxicity, and antiplasmodial and antitrypanosomal activity of new neocryptolepine derivatives” (J Med Chem, 2002)
Activity calls are given as the source filed them. The calls are words filed in the database; no cut-off is given here.

Experiments:
[1] = Inhibition of beta-hematin formation; active
Trypanosoma cruzi = assay: Antitrypanosomal activity against Trypanosoma cruzi; assay type: functional, organism-based
Procedure, shortened: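 Primary mouse peritoneal macrophages seeded at 30 000 per well; after 24 h, about 10 000 trypomastigotes added per well with 2-fold drug dilutions. Incubated 4 days at 37 °C in 5% CO2/95% air. Cells MeOH-fixed and Giemsa-stained. Percent reduction of total parasite load (free trypomastigotes plus intracellular amastigotes) versus untreated cultures scored microscopically. IC50 in triplicate (mean ± SD).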

Nucleic Acid [2] = assay: (§1) Inhibition of DNA interaction using DNA Methyl Green Assay.; assay type: nucleic-acid assay
Procedure, shortened: (§2)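 DNA–methyl green complex stirred 24 h at 37 °C in 0.05 M Tris-HCl pH 7.5 with 7.5 mM MgSO4. Compound dried in wells under vacuum, then complex solution added. Absorbance at 620 nm compared between start and 24 h. IC50 taken as the concentration giving 50% absorbance decrease (50% dye displacement).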

Trypanosoma brucei = assay: Antitrypanosomal activity against Trypanosoma brucei.; assay type: functional, organism-based
Procedure, shortened: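 Bloodstream-form trypomastigotes grown in HMI-9 medium; 10 000 parasites per well exposed to a range of compound concentrations for 4 days. Multiplication read colorimetrically at 490 nm after MTT addition. Test compounds as hydrochloride salts; IC50 determined in triplicate (mean ± SD).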

Plasmodium falciparum [3] = assay: Antiplasmodial activity against chloroquine-resistant Plasmodium falciparum W2; assay type: functional, organism-based
Procedure, shortened: (§3)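 Asexual P. falciparum cultures at 1% parasitaemia and 2% haematocrit (W2 for line 1, Ghana for line 2) exposed to 2-fold serial dilutions of the HCl salt for 48 h at 37 °C under 93% N2/4% CO2/3% O2. Plates frozen at -20 °C to lyse cells. Parasite LDH read-out: APAD reduction coupled to NBT formazan at 650 nm. IC50 in triplicate, mean ± SD.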

MRC5 = assay: Cytotoxicity against human diploid embryonic lung cell line MRC-5 using MTT assay; assay type: functional, cell-based
Procedure, shortened: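 Cells seeded at 5000 per well and washed after 24 h. 2-fold drug dilutions added in RPMI + 5% FCS, final DMSO below 0.5%. Incubated 7 days at 37 °C, 5% CO2/95% air. MTT read-out at 540 nm as percent reduction versus untreated controls. IC50 in triplicate (mean ± SD).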

Plasmodium falciparum [4] = assay: Antiplasmodial activity against chloroquine-sensitive Plasmodium falciparum Ghana; assay type: functional, organism-based
Procedure, shortened: as §3

[5] = biological target: T1, Histidine-rich protein PFHRP-II (Plasmodium falciparum) (UniProt P05227); assay: Inhibition of beta-hematin formation; active; assay type: functional
T1 sequence (whole entry): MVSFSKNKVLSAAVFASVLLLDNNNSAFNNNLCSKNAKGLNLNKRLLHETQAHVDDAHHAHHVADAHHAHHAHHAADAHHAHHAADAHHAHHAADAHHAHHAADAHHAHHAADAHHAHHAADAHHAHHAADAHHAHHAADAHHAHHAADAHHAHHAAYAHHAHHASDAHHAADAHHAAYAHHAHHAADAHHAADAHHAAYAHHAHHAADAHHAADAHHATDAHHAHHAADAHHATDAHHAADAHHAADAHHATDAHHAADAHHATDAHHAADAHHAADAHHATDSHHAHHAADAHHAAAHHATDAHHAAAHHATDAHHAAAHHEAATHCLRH
Procedure, shortened: (§4)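 Hematin solutions received compound at 3 equiv relative to hemin before acidification. Incubated 40 min at 60 °C, then cooled and filtered; precipitate washed with water and dried. β-Hematin detected by FT-IR bands at 1660 and 1207 cm-1. Hemin without compound served as the formation control. Result is a qualitative yes/no call.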

[6] = biological target: T1, Histidine-rich protein PFHRP-II (Plasmodium falciparum); assay: Inhibition of beta-hematin formation; no inhibition; assay type: functional
Procedure, shortened: as §4

Nucleic Acid [7] = assay: as §1; assay type: functional
Procedure, shortened: as §2

Nucleic Acid [8] = assay: as §1; assay type: nucleic-acid assay; conditions: concentration not given here
Procedure, shortened: as §2

SMILES	inhibition [1]	IC50 (Trypanosoma cruzi) [µM]	IC50 (Nucleic Acid [2]) [µM]	IC50 (Trypanosoma brucei) [µM]	IC50 (Plasmodium falciparum [3]) [µM]	IC50 (MRC5) [µM]	IC50 (Plasmodium falciparum [4]) [µM]	inhibition [5]	inhibition [6]	IC50 (Nucleic Acid [7]) [mM]	inhibition (Nucleic Acid [8]) [%]
CSc1ccc2c(c1)cc1c3ccccc3nc-1n2C	Active	4	> 600	0.8	3.7	5	4				
Cn1c2nc3ccccc3c-2cc2cc(F)ccc21	Active	6	> 500	14.3	4.7	15	19.3				
Clc1ccc2[nH]c3nc4ccccc4c-3cc2c1	Active	> 32	> 1000	> 32	> 32	> 32	> 32				
Cn1c2nc3ccccc3c-2cc2ccc(Br)cc21		> 32	> 600	27.3		18.5		Active			
Cn1c2nc3ccccc3c-2cc2cc(C#N)ccc21		16.3	> 600	4	15.3	16	17				
COc1cccc2c1cc1c3ccccc3nc-1n2C		4	> 1000	1.3	12.3	5	17.7		No inhibition		
Cn1c2nc3ccccc3c-2cc2cc(Br)ccc21	Active	> 32	> 400	1	4	> 32	6				
COc1ccc2[nH]c3nc4ccccc4c-3cc2c1			> 1000	> 32	> 32	> 32	> 32	Active			
Cn1c2nc3ccccc3c-2cc2ccccc21 [NEOCRYPTOLEPINE]	Active	4	92.8	4	14	11	27.3				
Cc1ccc2c(c1)cc1c3ccccc3nc-1n2C				0.1	2.3	0.95	2.7				
C[n+]1c2ccccc2cc2[n-]c3ccccc3c21 [CRYPTOLEPINE]	Active		65.7	3	2	1.5	2.3				
Clc1cc(Cl)c2[nH]c3nc4ccccc4c-3cc2c1	Active			> 32	> 32	> 32	> 32			> 1	
Cn1c2nc3ccc(C#N)cc3c-2cc2cc(Cl)ccc21				> 32	> 32	> 32	> 32				
Cn1c2nc3ccc(C#N)cc3c-2cc2cc(F)ccc21	Active	> 32	> 600	4	14.7	11	16.3				
Cn1c2nc3ccccc3c-2cc2ccc(Cl)cc21		17	> 700	9.3		15.5		Active			
Cn1c2nc3ccccc3c-2cc2cc(Cl)ccc21	Active	12	> 500	1.3	5	16.5	21				
Cn1c2nc3ccc(C#N)cc3c-2cc2ccccc21	Active		> 1000	> 32	> 32	> 32	> 32				
COc1ccc2c(c1)cc1c3cc(C#N)ccc3nc-1n2C		1	> 500	1	17	> 32	28.3		No inhibition		
Cn1c2nc3ccccc3c-2cc2ccc(C(F)(F)F)cc21		> 32	> 500	16.7		18		Active			
Cn1c2nc3ccc(C#N)cc3c-2cc2cc(C(F)(F)F)ccc21		> 32	> 200	> 32	6.7	> 32	14				
Cn1c2nc3ccccc3c-2cc2cc(I)ccc21	Active	18.3	> 400	1	6.3	16	17.7				
Fc1ccc2[nH]c3nc4ccccc4c-3cc2c1		> 32	> 1000	> 32	> 32	> 32	> 32		No inhibition		
COc1ccc2c(c1)cc1c3ccccc3nc-1n2C		1.7	77.9	0.3	4.7	4	4.3		No inhibition		
Cn1c2nc3ccccc3c-2cc2c(C(F)(F)F)cccc21		16.3	> 400	> 32	> 32	16	> 32				
Cn1c2nc3ccccc3c-2cc2c(Br)cccc21		15.7	> 600	16.7	> 32	16	> 32		inactive		
COc1ccc2cc3c4ccccc4nc-3n(C)c2c1		1	150	0.4		3.5			No inhibition		37
Cn1c2nc3ccccc3c-2cc2cc([N+](=O)[O-])ccc21			> 1000	0.7	> 32	> 32	29				
